A selection: hits, their analogues and other compounds. The true share with any hit is near 1%.
Lipid droplet: modulators of hepatic lipid droplet formation. inhibition, % at 6.5 µM. AML12 mouse hepatocytes, oleate lipid droplets, BODIPY imaging. hit rate 0.4% among 240,000. AID 1656;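 active = lipid droplet intensity inhibited by at least 50%, with more than 500 cells counted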
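Assay system: AML12 mouse liver cells | Compound dosing: One dose, 6.5 µM compound | Read-out basis: Droplet intensity reduction, % inhibition | Measured by: Fluorescence imaging, 20x objective, two fields per well | Schedule: Overnight treatment with compound plus oleate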
Fh CTSL1 inh: cathepsin L1 inhibition, PFM18AAP counter-screen. recombinant F. hepatica cathepsin L1, Z-Leu-Arg-MCA fluorescence. inhibition, % at 5.96 µM. hit rate 0.49% among 300,000. AID 1906;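 active = inhibition above the mean of all tested compounds plus 3 SD, set per screening campaign, cut at about 17% in these data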
Arr AP2 block: blocks beta-arrestin peptide binding to AP2 adaptin | inhibition, % at 10 µM | AID 504490 | hit rate 0.31% among 340,000 | FITC-arrestin peptide / GST-AP2 beads, flow cytometry; AP2 beta2 appendage carries R879A mutation;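 active = inhibition above a set limit, near 3 SD of compounds lacking own fluorescence, cut at about 54% in these data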
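System: GST-AP2 R879A bound to glutathione beads, E. coli-expressed. Also added: 50 nM FITC-arrestin peptide. Schedule: compound with beads 12 min RT, then probe 1 h RT. Signal: bead flow cytometry, FITC channel. Read-out basis: percent response.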
pCIP destab: lowers stability of the mouse p/CIP coactivator protein. AID 1984. Q05BA5. F442A p/CIP-EGFP cells, EGFP fluorescence, 16 h. decrease of EGFP signal, % at 10 µM. hit rate 0.01% among 290,000;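 active = EGFP signal decrease of at least 30% at 10 µM or well 3 SD below plate mean, unless failing retest; inactive = the rest, including hits failing retest or dose response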
Hep lipid conf: hepatic lipid droplet formation inhibition, confirmed. AID 463183. shares compounds with Lipid droplet. hit rate 65% among 870. AML12 mouse hepatocytes, BODIPY lipid droplet imaging; droplets induced with 100 µM oleic acid. inhibition, % at 5.2 µM;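 active = inhibition of lipid droplet metric at least 50%, with more than 300 cells in each of four replicates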
AML12 cytotox: toxic to AML12 mouse hepatocytes in counter-screen | shares compounds with Lipid droplet | DAPI nuclear morphology cytotoxicity imaging; hits give high values; cells fed 100 µM oleate overnight | z-score at 5 µM | hit rate 3% among 870 | AID 463200; in the data active = z-score above about 6.3;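 also: compound exposure lasted overnight at 37 °C before fixation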
AML12 tox conf: AML12 hepatocyte cytotoxicity, confirmed. 530 tested, under 10 active. AML12 mouse hepatocyte viability, ATP luminescence; cells loaded with 100 µM oleic acid. shares compounds with Lipid droplet. cytotoxicity, % at 50 µM. AID 463219;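 active = cytotoxicity above 50% in each of four replicates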;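 also: compound exposure lasted overnight at 37 °C before the ATP read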
Each line names hits and unclear results; the compound was inactive in the other large screens (follow-up assays come after a bar, where shown).

Cc1nn(-c2ccc(Cl)cc2Cl)c(=O)c2ccccc12	none
COc1ccc(/C=C(/NC(=O)c2cccs2)C(=O)Nc2ccc(C)cc2)cc1OC	Lipid droplet 60.7 | Hep lipid conf 99.9 | AML12 cytotox inactive | AML12 tox conf inactive
Cc1ccccc1CN1CCN(CCCc2ccccc2)C(CCO)C1 (stereo not drawn)	none
CCOc1ccc(C2=NNC(c3cccs3)=Nc3ccc(OCC)cc32)cc1	none (no result: Arr AP2 block)
COc1cc(-c2nc(CN3CCN(c4ncccn4)CC3)c(C)o2)ccc1F	none
COc1ccc2ccc(OCC(=O)N3c4ccccc4NC(=O)CC3C)cc2c1 (stereo not drawn)	none (no result: Lipid droplet, Fh CTSL1 inh, pCIP destab)
COc1ccccc1NC(=O)CC(=O)Nc1ccccc1OC	none (no result: Lipid droplet)
CN1CCCC1CCNc1ccc2oc3ccccc3c(=O)c2c1 (stereo not drawn)	none (no result: Lipid droplet, Arr AP2 block)
Cc1coc2cc3oc(=O)cc(C)c3cc12	Lipid droplet 52.5 | Hep lipid conf inactive | AML12 cytotox inactive
COC(=O)C1=C(C(=O)OC)SC(=C2C(=S)C(C)(C)N(C(=O)C(C)C)c3ccccc32)S1	Lipid droplet 56.8 | Hep lipid conf 102.1 | AML12 cytotox inactive | AML12 tox conf inactive
Cc1ccccc1C(=O)NCCN1CCOCC1	none
CCCCSCCCNC(=O)c1ccc2c(c1)N(CC)C(=O)c1ccccc1S2=O (stereo not drawn)	Lipid droplet 60.0 | Hep lipid conf 88.4 | AML12 cytotox inactive | AML12 tox conf inactive
CCCC(=O)Nc1cccc(C(=O)Nc2ccccc2OCC)c1	Lipid droplet 72.8 (no result: Arr AP2 block) | Hep lipid conf 98.9 | AML12 cytotox inactive
C=C(C)c1cccc(C(C)(C)NC(=O)Nc2ccccc2OCC)c1	Lipid droplet 52.5 | Hep lipid conf inactive | AML12 cytotox inactive
CC1CC(C)CN(C(=O)CSCC(=O)Nc2nc(-c3cccs3)cs2)C1 (stereo not drawn)	Lipid droplet 56.5 | Hep lipid conf 108.5 | AML12 cytotox inactive | AML12 tox conf inactive
C=CCSc1n[nH]c(-c2ccc(OCCCC)cc2)n1	Lipid droplet 54.5 | Hep lipid conf 97.7 | AML12 cytotox inactive | AML12 tox conf inactive
CCOC(=O)[C@@H]1[C@H]2COc3ccc(Br)cc3[C@@H]2N2C(=O)N(c3ccc(C(F)(F)F)cc3)C(=O)[C@@]12C	Lipid droplet 52.5 | Hep lipid conf 76.2 | AML12 cytotox inactive | AML12 tox conf inactive
COc1cccc(CNS(=O)(=O)c2ccc(S(=O)(=O)NC3CC3)cc2)c1	Lipid droplet 80.5 | Hep lipid conf 108.0 | AML12 cytotox inactive | AML12 tox conf inactive
COc1ccc(OC)c(CCNC(=O)C(C)n2nc(C)c3c(C)n(-c4ccc(C)cc4)nc3c2=O)c1 (stereo not drawn)	Lipid droplet 60.3 | Hep lipid conf 99.3 | AML12 cytotox inactive | AML12 tox conf inactive
Cc1cccc(NC(=O)Cn2cc(C(=O)C3CC3)c3ccccc32)c1	Lipid droplet 51.0 | Hep lipid conf 93.3 | AML12 cytotox inactive | AML12 tox conf inactive
CCOc1cc(/C=N\Nc2nc(Nc3ccccc3)nc(N3CCOCC3)n2)ccc1OC(=O)c1ccco1	Lipid droplet 132.0 | Hep lipid conf 108.8 | AML12 cytotox 20.5
O=C(NN=C1CCCC1)c1ccccc1OCCOc1ccccc1	none
N#Cc1ccc(OCC(=O)NCC2(N3CCCCC3)CCCCC2)cc1	none
CCCCOc1ccc(C(C)NC(=O)CCS(=O)(=O)Cc2ccc(C)cc2)cc1 (stereo not drawn)	Lipid droplet 51.8 | Hep lipid conf 103.0 | AML12 cytotox inactive
O=C(NCc1ccco1)/C(=C\c1ccco1)NC(=O)c1ccc(Br)o1	none
NC(=O)C1(N2CCCCC2)CCN(Cc2ccc(F)cc2)CC1	none
CCOc1ccccc1NC(=O)CCC(=O)Nc1ccccc1OCC	Lipid droplet 60.2 | Hep lipid conf 93.9 | AML12 cytotox inactive | AML12 tox conf inactive
COCCCn1c(C)csc1=Nc1cccnc1	none
N/C(Cc1ccc(Cl)cc1Cl)=N\OC(=O)c1ccc(Br)o1	Lipid droplet 57.1 | Hep lipid conf inactive | AML12 cytotox inactive
Cc1ccc2[nH]c(C)c(CC(=O)NCc3ccccc3)c2c1	Lipid droplet 71.8 | Hep lipid conf 68.2 | AML12 cytotox inactive | AML12 tox conf inactive
CC(=O)OCC(=O)[C@@]1(O)CC[C@H]2[C@@H]3CCC4=CC(=O)CC[C@]4(C)[C@H]3[C@@H](O)C[C@@]21C	Lipid droplet 50.4 | Hep lipid conf inactive | AML12 cytotox inactive
COc1cc(N2CCCC2)c(OC)cc1/C=C(/C#N)c1ccc(F)cc1	Lipid droplet 50.1 | Hep lipid conf inactive | AML12 cytotox inactive
COC(=O)c1ccc(-c2noc(CN(C)CC3CCCCO3)n2)cc1 (stereo not drawn)	Lipid droplet 50.5 | Hep lipid conf inactive | AML12 cytotox inactive
Cc1ccc(NC(=O)CSc2nnc(-c3ccco3)n2N)cc1F	none
COc1cccc(/C=N/NC(=S)NCCc2ccccc2)c1OC	none (no result: Fh CTSL1 inh)
CCCN(CCC)CCCNC(=O)c1ccc2c(c1)N(CC)C(=O)c1ccccc1S2=O (stereo not drawn)	none (no result: Lipid droplet)
O=C(N/N=C/c1ccncc1)/C(=C/c1ccccc1)NC(=O)c1ccccc1	none
COc1ccc2[nH]c(=O)c(CN(CC3CCCO3)S(=O)(=O)c3ccccc3F)cc2c1 (stereo not drawn)	none
COc1ccc(NS(=O)(=O)c2ccc(NC(=S)NCC3CCCO3)cc2)cc1 (stereo not drawn)	Lipid droplet 84.4 | Hep lipid conf 99.8 | AML12 cytotox inactive | AML12 tox conf inactive
Cc1[nH]c2ccccc2c1/C=N/NC(=O)c1cccc(S(=O)(=O)Nc2ccccc2Cl)c1	none
CCCCCC(O)(c1ccc(OCC)cc1)C(CN1CCOCC1)c1ccccc1 (stereo not drawn)	Lipid droplet 53.8 | Hep lipid conf 72.9 | AML12 cytotox inactive | AML12 tox conf inactive
O=C(NN=C1C2CC3CC(C2)CC1C3)c1ccncc1	none (no result: Lipid droplet)
O=C1N(Cc2ccc(F)cc2)CCN1c1ccc(F)cc1	none
COc1ccc(CNS(=O)(=O)c2ccc(S(=O)(=O)NC3CC3)cc2)cc1	none
O=C(Cn1c(NCCO)nc2ccccc21)Nc1cccc(S(=O)(=O)N2CCCC2)c1	none (no result: Lipid droplet, Fh CTSL1 inh, pCIP destab)
COc1ccc(OC)c(NC(=O)c2ccc(OCC(=O)N3CCOCC3)c(OC)c2)c1	none (no result: Lipid droplet, pCIP destab)
c1cc2c(cc1-c1csc(NNC3=NCCCCC3)n1)OCCO2	Lipid droplet 90.2 (no result: Arr AP2 block) | Hep lipid conf 100.1 | AML12 cytotox inactive | AML12 tox conf inactive
COc1cc(OC)cc(C(=O)N[C@H](C(=O)OCC(=O)Nc2cccc(F)c2)C(C)C)c1	none
Cn1c(=O)[nH]c(=O)c2c1nc(SCCC(=O)O)n2Cc1cccc(Br)c1	none
